Bioassay records deposited in PubChem by several laboratories.
PKD1 kinase inh: inhibitors of human PKD1 kinase | Q15139 | PKD1 kinase fluorescence polarization assay | inhibition, % (no concentration beside the values) | hit rate 0.056% among 200,000; in the data active = inhibition above about 50%
Arbovirus inh: blocks arbovirus infection; hit rate 0.37% among 200,000; arbovirus infection cell-based antiviral screen; inhibition, % at 10 µM; AID 1251; in the data active = inhibition above about 30%
KCC2 mod: modulators of human KCC2 chloride dependent transport. Q9H2X9. KCC2 cells, thallium flux FluoZin-2 fluorescence. B-score of Tl+ flux slope (higher = more flux/activation; lower = inhibition) at 10 µM. hit rate 2.2% among 190,000;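 active = thallium flux slope and its plate-corrected score both differing from the plate sample mean at a set confidence after two filtering rounds, in either direction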;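 also: slope of fluorescence scaled to starting intensity during 10 to 20 s after thallium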
MDM2 E3 inh: blocks human Mdm2 ubiquitin ligase activity; signal enhancement, % at 5 µM; cell-based MDM2 ubiquitination luciferase reporter, 2 h; 0 = plate control, 100 = twice control, blank-subtracted; hit rate 0.11% among 210,000; Q00987;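 active = signal enhancement of 30% or more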;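 also: luminescence tracks abundance of the self-degrading MDM2-luciferase fusion protein; higher signal means inhibition of MDM2 E3 ligase activity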
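Assay system: mammalian cells stably expressing self-ubiquitinating, self-degrading MDM2 E3–luciferase fusion. Quantity: 2000 cells in each well. Medium: DMEM culture medium. Compound dosing: single-point 5 µM. Timing: cell settling 4 h, compound treatment 2 h, both 37 °C. Technique: luciferase luminescence. Read-out basis: percent signal gain over controls, blank-subtracted. Benchmarks: plate controls and plate blanks.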
ROMK mod: modulators of human ROMK potassium channel. Tet-inducible ROMK, thallium flux fluorescence; actives lie on both sides. B-score at 10 µM. hit rate 2% among 130,000. P48048. AID 1918;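 active = signal ratio slope over the read window, or its plate-corrected B-score, at least 3 SD from the plate mean, either direction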;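 also: B-score of the F/F0 ratio slope over 7 to 12 s after thallium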
Target sequence (P48048 whole entry, looked up): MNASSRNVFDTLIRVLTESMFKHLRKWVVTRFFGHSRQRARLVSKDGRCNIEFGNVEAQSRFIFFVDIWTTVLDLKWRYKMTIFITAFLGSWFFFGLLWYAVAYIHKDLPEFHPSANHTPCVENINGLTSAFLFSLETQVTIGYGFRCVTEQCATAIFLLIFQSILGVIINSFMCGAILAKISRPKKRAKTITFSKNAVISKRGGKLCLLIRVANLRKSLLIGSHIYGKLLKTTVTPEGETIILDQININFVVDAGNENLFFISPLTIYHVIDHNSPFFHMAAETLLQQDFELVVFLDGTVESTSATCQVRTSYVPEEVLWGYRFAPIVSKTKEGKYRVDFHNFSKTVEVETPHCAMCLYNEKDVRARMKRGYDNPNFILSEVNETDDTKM
m-calpain inh: calpain II (pig) inhibition | hit rate 0.37% among 220,000 | inhibition, % at 16 µM | purified calpain II, fluorogenic peptide substrate, 30 min | AID 1236;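 active = inhibition above about 50%, limit read from the data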
KCC2 sec1: KCC2 (human) modulation, secondary assay; HEK293-KCC2, thallium flux, FluoZin2 fluorescence; active compounds read high; shares compounds with KCC2 mod; hit rate 15% among 3,700; normalised thallium flux (F/F0 slope) at 10 µM; AID 1713;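 active = thallium flux slope above the same plate's solvent-only control mean plus 3 SD; inconclusive = the two replicate wells disagree; inactive = no significant difference from solvent-only control wells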
KCC2 bumet counter: bumetanide-insensitive thallium flux in KCC2 cells with ouabain, counter-screen | shares compounds with KCC2 mod | HEK293-KCC2 + bumetanide/ouabain, thallium flux FluoZin2; active compounds read high | normalized thallium flux at 10 µM | hit rate 49% among 3,700 | AID 1714;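 active = thallium entry rate above the same plate's blocked-transporter control wells by more than 3 SD; inconclusive = the two repeat wells disagree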;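 also: raw slope of fluorescence over initial fluorescence between 10 and 20 s after thallium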
KCC2 sec2: confirmation of human KCC2 transport modulators | shares compounds with KCC2 mod | HEK293-KCC2, thallium flux FluoZin2 fluorescence; actives lie on both sides; F/F0 rise rate, 10–20 s post-thallium | normalized thallium flux at 10 µM | hit rate 23% among 3,700;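 active = thallium flux slope more than 3 SD above or below the plate's solvent-only control mean, mostly below; inconclusive = the two repeat wells disagreed; inactive = no significant shift from solvent-only controls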
HEK293 Tl flux: counter-screen for KCC2 modulators: effect in parental HEK293 cells | shares compounds with KCC2 mod | thallium flux FluoZin2, ouabain; baseline-ratio fluorescence slope, 10–20 s after thallium | thallium flux rate (normalised fluorescence) at 10 µM | hit rate 46% among 3,700;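 active = thallium flux rate significantly above the same plate's solvent-only control wells, beyond their mean plus 3 SD; inconclusive = the two replicate wells gave conflicting results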
KCC2 ouabain: modulates human KCC2 on retest with ouabain; raw Tl+ flux slope (below DMSO = inhibition, above = activation) at 10 µM; shares compounds with KCC2 mod; HEK293-KCC2, thallium flux FluoZin2 fluorescence; bidirectional: low = inhibitor, high = activator; hit rate 48% among 3,700;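 active = thallium flux slope beyond 3 SD from same-plate DMSO control mean in most replicates, usually higher, sometimes lower; inconclusive = repeat tests gave conflicting results; inactive = no significant difference from controls in most replicates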;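 also: slope of initial-normalized fluorescence between seconds 10 and 20 after thallium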
HEK counter2: acts in parental HEK cells, second KCC2 counter-screen; shares compounds with KCC2 mod; HEK293 parental, thallium flux FluoZin-2 fluorescence slope; thallium flux slope at 10 µM; hit rate 33% among 3,700; AID 1718;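 active = thallium flux slope above the same plate's solvent-control mean plus 3 SD in both duplicate wells; inconclusive = duplicate wells that disagreed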;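 also: run without ouabain in cells lacking the KCC2 cotransporter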
Large screens that a line does not name were inactive (follow-up assays come after a bar, where shown). In the library only some 3.7% were active in any assay of this set; here they are far more common.

Cc1cc(NC(=O)CCC(=O)N(Cc2ccco2)C2(C(=O)NC3CCCCC3)CCN(C)CC2)no1	KCC2 mod -5.88 (no result: ROMK mod) | KCC2 sec1 inactive | KCC2 bumet counter inactive | KCC2 sec2 inactive | HEK293 Tl flux inactive | KCC2 ouabain inactive | HEK counter2 inactive
CC(C)C(NC(=O)c1ccco1)C(=O)OCc1cc([N+](=O)[O-])cc2c1OCOC2 (stereo unspecified)	none
Cc1c(NC2=C(Cl)C(=O)N(c3ccccc3)C2=O)c(=O)n(-c2ccccc2)n1C	KCC2 mod -4.35 | KCC2 sec1 inconclusive | KCC2 bumet counter inactive | KCC2 sec2 inactive | HEK293 Tl flux inactive | KCC2 ouabain inactive | HEK counter2 inactive
COCCOC(=O)c1c(C)oc2ccc(NS(=O)(=O)c3ccccc3)cc12	none (no result: ROMK mod)
COC(=O)CCC(=O)N1CCCC(CNS(=O)(=O)c2ccc(OC)cc2)C1 (stereo unspecified)	none
N#C/C(=C(/O)COC(=O)c1ccccc1O)c1nc2ccccc2s1	KCC2 mod -5.1 | KCC2 sec1 inactive | KCC2 bumet counter inactive | KCC2 sec2 inactive | HEK293 Tl flux inactive | KCC2 ouabain 0.016 | HEK counter2 inactive
CN1C(C(=O)NCc2ccccc2)CC2Cn3c(nc4cc(Cl)c(Cl)cc43)C21 (stereo unspecified)	KCC2 mod -3.2 (no result: PKD1 kinase inh, Arbovirus inh, ROMK mod) | KCC2 sec1 inactive | KCC2 bumet counter inactive | KCC2 sec2 0.0225 | HEK293 Tl flux inactive | KCC2 ouabain inactive | HEK counter2 inactive
CC1Cc2cc(/C=C3/SC(=S)NC3=O)ccc2O1 (stereo unspecified)	KCC2 mod 81 (no result: PKD1 kinase inh, Arbovirus inh) | KCC2 sec1 inconclusive | KCC2 bumet counter 0.12 | KCC2 sec2 0.05 | HEK293 Tl flux 0.065 | KCC2 ouabain 0.087 | HEK counter2 0.051
O=C(NC1CCCCC1)C12CC3CC(CC(Cl)(C3)C1)C2	none (no result: ROMK mod)
COC(=O)N/N=C(\C)c1ccc(Br)cc1	none (no result: KCC2 mod, ROMK mod)
CC(NC(=O)c1ccco1)C(=O)OCc1cccc(Cl)c1 (stereo unspecified)	KCC2 mod 6.1 | KCC2 sec1 inactive | KCC2 bumet counter inactive | KCC2 sec2 inactive | HEK293 Tl flux inactive | KCC2 ouabain inactive | HEK counter2 inactive
Cc1snnc1C(=O)NC(=S)Nc1ccccc1	KCC2 mod 52 (no result: PKD1 kinase inh, Arbovirus inh, ROMK mod) | KCC2 sec1 0.026 | KCC2 bumet counter 0.089 | KCC2 sec2 inconclusive | HEK293 Tl flux 0.047 | KCC2 ouabain 0.064 | HEK counter2 0.014
CCC(=O)N1CCN(c2ccc(NC(=O)c3ccc(-c4ccccc4)cc3)cc2)CC1	none (no result: KCC2 mod, ROMK mod)
O=C(Nc1ccccc1F)Nc1ccccc1Br	none
COc1ccc2occ(C(=O)c3cccs3)c2c1	none (no result: KCC2 mod) | KCC2 sec1 inactive | KCC2 bumet counter 0.0071 | KCC2 sec2 inactive | HEK293 Tl flux inactive | KCC2 ouabain inactive | HEK counter2 inactive
O=C1CCC(=O)N1c1ccc(NC2CCN(Cc3ccccc3)CC2)c([N+](=O)[O-])c1	KCC2 mod -5.9 | KCC2 sec1 inactive | KCC2 bumet counter inactive | KCC2 sec2 0.025 | HEK293 Tl flux inconclusive | KCC2 ouabain inactive | HEK counter2 inactive
